Test results published in ChEMBL document CHEMBL4513216, “Probing the Open Global Health Chemical Diversity Library for Multistage-Active Starting Points for Next-Generation Antimalarials” (ACS Infect Dis, 2020).

Test: Toxicity liver stage against HepG2, at 10uM
Type: cell-based
Set-up: test concentration 10 uM, cell line HepG2-A16-CD81EGFP
Conditions: human, HepG2-A16-CD81EGFP cells; read-out: INHIBITION
How it was run: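 Uninfected HepG2-A16-CD81EGFP cells, 3 × 10^3 per well, 1536-well, plated on prespotted compound at 10 μM final, parasite-free screening media added to match infected plates; puromycin 10 μM positive, DMSO 0.5% negative; run in parallel with 48 h PbLuc assay at 37 °C, 5% CO2; viability by CellTiter-Glo luminescence, normalized to controls.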

| Structure (SMILES) | cytotoxicity at 10 µM |
| --- | --- |
| COC(=O)c1cnn(-c2cc(Oc3cccc(C)c3)ncn2)c1N | 34.1% |
| COc1ccc(S(=O)(=O)NCCCc2nnc3nc(C)cc(C)n23)cc1 | 5.05% |
| COc1ccc2cc(NC(=O)CCNc3nc(C)cc(C)n3)cnc2c1 | -48.9% |
| Cc1cnc2c(c1NCc1ccc3c(c1)OCO3)c(=O)n(C)c(=O)n2C | 16.7% |
| CC(=O)Nc1cc(C2CC2)nn1-c1nc(C)c(C)c(=O)[nH]1 | -1.39% |
| O=C(C1CC1)N1CCC2(CC1)CNCc1ccccc12 | 1.79% |
| Cc1csc(CN2CC[C@H]3C[C@@H](c4nnc(C)[nH]4)O[C@@H]3C2)n1 | 1.56% |
| O=C1CO[C@@H]2CN(C3CCOCC3)C[C@H]2N1Cc1ccncc1 | -151% |
| CCC(CO)NCc1ccc(-c2ccccc2F)o1 (stereo not given) | -2.49% |
| CCOC(=O)CN1CCC2(CC1)CC(=O)c1ccc(OC)cc1O2 | 6.2% |
| CCS(=O)(=O)N1CCc2ccc(NC(=O)Nc3ccc(F)cc3F)cc21 | 51.2% |
| O=C(O)c1cccc2c(Br)cccc12 | 3.38% |
| CC(Cn1cc(Br)cn1)C(=O)Nc1ccc(C(N)=O)cc1 (stereo not given) | -0.609% |
| Cc1nn(C)c2c(NCc3ccccc3F)nc(C3CC3)nc12 | 15.5% |
| CC1CCCN(c2ncc(-c3ccccc3F)c(-c3nccn3C)n2)C1 (stereo not given) | 26.8% |
| CCOc1cc([C@H]2N[C@@H](c3nc(C)cs3)Cc3ccsc32)ccc1OC | 24.3% |
| CNC(=O)c1sc2ccccc2c1C1CCN(c2cc(C)nc(C)n2)C1 (stereo not given) | 10.8% |
| CCN1CCCC1CNCc1cc2cc(OC)ccc2[nH]c1=O (stereo not given) | -10.2% |
| CC(=O)N1CCCC(c2nc(N(C)C)ncc2-c2cccc(F)c2)C1 (stereo not given) | -34.8% |
| CNC(=O)c1cn[nH]c1C1(C)CCCN(Cc2ccccc2OC)C1 (stereo not given) | 0.353% |
| NC(=O)C1(c2cnccn2)CCCN1Cc1ccncc1 (stereo not given) | -0.446% |
| CC1CCCCN1c1nc2c(c(=O)[nH]1)CCN(Cc1ccccc1F)C2 (stereo not given) | -4.39% |

| Structure (SMILES) | cytotoxicity at 10 µM |
| --- | --- |
| COc1cc(OC)c(C2Nc3cc(Cl)ccc3C3=NCCN32)cc1OC (stereo not given) | -3.14% |
| CC(O)c1cccc(OCc2ccon2)c1 (stereo not given) | -5.28% |
| CC(=O)NC1CCN(C(=O)Nc2ccc(SC(F)F)cc2)CC1 | -6.91% |
| COc1ncnc(N)c1CNCCc1ccccc1 | -3.15% |
| CC(C)n1nccc1NC(=O)NCCc1nc2ccc(F)cc2n1C | -7.85% |
| O=C(c1nc(N2CCCC2)ncc1Cl)N1CCN(Cc2ccsc2)CC1 | -56% |
| Cc1nc(-c2nnc[nH]2)sc1C(=O)N1CCCC1c1ccsc1 (stereo not given) | -3.34% |
| CCn1c(C)cc(C(=O)N2CCC(NC(=O)c3ccc(C)o3)CC2)c1C | -7.45% |
| CC(c1ccco1)N(C(=O)NCc1ccon1)C1CC1 (stereo not given) | 0.805% |
| CCn1ccnc1CN1CCCC1C(=O)Nc1nccs1 (stereo not given) | -6.7% |
| CCNC(=O)NC(=O)C(C)N(C)CCOc1ccccc1C (stereo not given) | 3.45% |
| O=C(c1ccccc1)C1CCN(c2cncc(-n3cccn3)n2)CC1 | 0.935% |
| O=C(CN1C(=O)c2ccccc2CS1(=O)=O)c1ccccc1 | 15.3% |
| Cc1cccc(NC(=O)C2CCCN2C(=O)c2ccco2)c1C (stereo not given) | -2.59% |
| CC(C)(C)n1ncc2c1CCCC2NCc1ccc2ncccc2c1 (stereo not given) | 7.74% |
| Cc1ccc(CN(C)C(=O)CN2CCCCC2Cn2cncn2)cc1 (stereo not given) | 17.7% |
| COc1ccc(CN(C)C(=O)Cc2c(C)nn(C)c2C)cc1F | 17% |
| CCS(=O)(=O)CCN1CCC(N(C)Cc2ncc(C)o2)C1 (stereo not given) | 1.75% |
| CS(=O)(=O)NCCCNc1ccc(C(F)(F)F)cc1C#N | -2.18% |
| COc1ccc(C(=O)N(c2ccc(OC)c(F)c2)C(C)C)cn1 | -1.94% |
| COCCN(C)c1ccc(NCc2cscn2)nc1 | 0.513% |
| Cn1nc2c(cc1=O)CN(CCOc1ccccc1C#N)CC2 | 18% |

| Structure (SMILES) | cytotoxicity at 10 µM |
| --- | --- |
| CC(C)(C)n1cc(CNc2ccc(CNS(C)(=O)=O)cc2)cn1 | 16.1% |
| O=C(NCC1CCN(CCc2ccccc2)C1)c1cc(Cl)c[nH]1 (stereo not given) | 10% |
| OC(COCc1cccs1)Cn1cc(Cl)cn1 (stereo not given) | -0.574% |
| CCN1CCN(c2ccccc2NC(=O)N(C)C2CCSC2)CC1 (stereo not given) | -56.7% |
| NC(=O)c1cc(C2CCCN(CCc3ccc4c(c3)CCO4)C2)n[nH]1 (stereo not given) | -1.92% |
| Cc1nn(C)c(C)c1C1CCCN1Cc1cn2ccsc2n1 (stereo not given) | -51.6% |
| O=C(NCc1ccc(Cl)s1)c1ccc(N2CCOC2=O)cc1 | 21.1% |
| COc1c(C)cnc(CN(C)C2CCCCC2)c1C | 20.5% |
| N#Cc1cc(Cn2cnc(C3CCC3)cc2=O)ccc1F | -0.908% |
| CC(C)NC(=O)CNC(=O)C12CCC(=O)N1c1cc(Cl)ccc1S2 (stereo not given) | 11.7% |
| O=C(NS(=O)(=O)Cc1ccon1)c1ccsc1 | -14.2% |
| COCCCNC(=O)C(C)(C)N(C)C1CCCC1 | -51.3% |
| c1ccc(-c2cc(CN3CCC(c4ccn[nH]4)CC3)on2)cc1 | 7.98% |
| Clc1ccc2oc(C3CCN(Cc4cccnc4)CC3)nc2c1 | 9.82% |
| O=C(C1CCOCC1)N1CCC2(CC1)CN(c1ccsc1)C(=O)CO2 | -63.4% |
| c1csc(CN2CC[C@H]3O[C@@H](COCC4CC4)CC[C@H]32)c1 | -74.8% |
| COCCN1CCn2cc(CN(C)Cc3ccco3)nc2C1 | -74.9% |
| c1cnc(N2CCOCC3(CCCN(c4nncs4)C3)C2)cn1 (stereo not given) | 3.92% |
| NCCSc1nccc(-c2cnc(C3CC3)nc2-c2ccco2)n1 | -7.19% |
| CC(C)(O)CCc1ccc(C(=O)N2Cc3cnn(CCO)c3C2)cc1 | 2.69% |
| Cc1nc(CN2CCCC(CCc3ccccc3C(F)(F)F)C2)co1 (stereo not given) | 0.663% |
| Cc1ccc(-c2cn[nH]c2C2CCCN(c3cc(N)ncn3)C2)cc1 (stereo not given) | 55.4% |

| Structure (SMILES) | cytotoxicity at 10 µM |
| --- | --- |
| CN1CCC(N(C)CCC(=O)N2CCC(CCc3ccccc3)CC2)C1 (stereo not given) | -5.87% |
| Cc1ccsc1-c1cccc(-c2ccn(CC3CCNC3)n2)c1 (stereo not given) | -0.288% |
| CCNc1ccnc(NC2CCN(S(C)(=O)=O)CC2)n1 | -5.16% |
| CC(=O)N1CCN(C(=O)Nc2ccccc2Cl)[C@H]2CS(=O)(=O)C[C@H]21 | -0.166% |
| Cc1nn(C)c2nc(N(C)CC3CCN(CC(C)C)C3)sc12 (stereo not given) | -8.13% |
| CCCc1ccc(C(C)Nc2ncnc3c2CCNC3)cc1 (stereo not given) | 28.1% |
| CC1CCCN1Cc1cccc(C(=O)Nc2ccc3[nH]c(=O)oc3c2)c1 (stereo not given) | -13.4% |
| CCNC(=O)c1cn2cc(-c3ccccc3Cl)n(CC3CC3)c(=O)c2n1 | 4.63% |
| COc1nc2ccn(CCc3cnccn3)c(=O)c2cc1C#N | 54.1% |
| COCc1noc(Cn2c(=O)[nH]c3ccccc32)n1 | 4.84% |
| Cc1csc(N2CCCN(C3Cc4ccccc4C3)CC2)n1 | 10.3% |
| CC(C)c1cc(NC2CCN(C(=O)N3CCCC3)CC2)ncn1 | 10.2% |
| O=C(CCC1CCCN(C(=O)CCc2ccc(F)c(F)c2)C1)NC1CC1 (stereo not given) | 2.49% |
| O=C1CC2(CCN(Cc3ccoc3)CC2)CN1Cc1cc(F)cc(F)c1 | 12.2% |
| Cc1ccccc1OCC1CCCN(c2cc(N)nc(N)n2)C1 (stereo not given) | 29% |
| CSc1nnc(CC2CCN(C(=O)COc3cccnc3)CC2)n1C | -45.9% |
| COc1coc(CN2CCCC(CCc3ccc(F)cc3)C2)cc1=O (stereo not given) | 2.16% |
| CNC(=O)[C@@H]1C[C@@H](N)CN1c1nnc(-c2ccccc2)s1 | -36% |
| Fc1cccc(OC2CCN(CCn3cc4ccccc4n3)CC2)c1 | 8.33% |
| O=C1CC(c2ccsc2)c2snc(C(=O)O)c2N1 (stereo not given) | -0.772% |
| Cc1ccc2c(c1)SCC(=O)N2CC(=O)N1CCC[C@H]1c1nc(C)no1 | 7.95% |
| O=C(c1ccnc(N2CCOC(c3ccc(Cl)cc3)C2)c1)N1CCCC1 (stereo not given) | -1.8% |

| Structure (SMILES) | cytotoxicity at 10 µM |
| --- | --- |
| c1ccc2sc(N3CCCN(c4ncnc5c4CCNC5)CC3)nc2c1 | 31.2% |
| CN(Cc1cccc(O)c1)CC1CCCN(CCc2ccc(Cl)cc2)C1 (stereo not given) | 6.22% |
| Clc1ccccc1CCN1CCN(c2ccc3nncn3n2)CC1 | 1.78% |
| CSCCc1ccc(NC(=O)NCc2ccnc(N(C)C)c2)cc1 | 0.661% |
| Cc1ncsc1C(=O)NCc1ccnc(OCC(F)(F)F)c1 | -1.37% |
| C1CN(Cc2noc(C3CC3)n2)CCN(Cc2nnc(C3CC3)o2)C1 | -10.9% |
| CN(C)CC1CN(Cc2coc(-c3ccc(Cl)cc3)n2)CCO1 (stereo not given) | 0.35% |
| c1ccc(-c2noc(CN3CCc4cncnc4C3)n2)nc1 | -2.97% |
| CC(C)c1cc(NC(=O)CN2CCC(N3CCCCC3)CC2)on1 | -9.68% |
| O=C(NCCC(=O)N1CCCc2ccccc21)c1c(O)cc(F)cc1F | 1.35% |
| CC(C)Nc1nc(-c2ccccc2)nc2c1CCN(C(=O)C1CC1)CC2 | -108% |
| CN(Cc1ccncc1)C1COC2(CCN(Cc3nccn3C)CC2)C1 (stereo not given) | -98.7% |
| O=C(c1ccc[nH]1)N1CCn2cc(Cn3cccn3)nc2C1 | -81.9% |
| COc1ccc(CN2CCC3(CCCN(c4ncc(F)cn4)C3)C2)cc1 (stereo not given) | 62.8% |
| CC(C)NC1CCc2c(ccc(=O)n2CCN2CCOCC2)C1 (stereo not given) | 7.64% |
| COc1ccc(C[C@H]2CN(c3cc(OC)ncn3)CC[C@H]2OC)cc1 | 54.5% |
| CN(C)C(=O)CC1CC2(CCN(Cc3ccco3)CC2)c2ccccc21 (stereo not given) | -11.3% |
| COc1c(CNC2CCSc3ccc(F)cc32)c(C)nn1C (stereo not given) | 32.8% |
| O=C1CO[C@@H]2CN(CC3CC3)C[C@H]2N1Cc1cccc(F)c1 | -69.9% |
| N#Cc1ccc(N2CCC3(CC2)CC(N2CCOCC2)CO3)cc1 (stereo not given) | 19% |
| Fc1cccc(N2CCCC3(CN(Cc4cccnc4)CCO3)C2)c1 (stereo not given) | -78.2% |
| COc1ccc(CN2C[C@H]3CC[C@@H](C2)N(Cc2snnc2C)C3)cc1 | -21.7% |
